Results: ChEMBL document CHEMBL1129569, “Synthesis and anticonvulsant activities of N-Benzyl-2-acetamidopropionamide derivatives” (J Med Chem, 1996)
Values joined by “and” are separate entries in the source; they are usually repeats but may differ in a detail not shown here. Identical values can stand only once.

What was measured:
[1] = (§1) Neurotoxic toxicity was evaluated by rotarod test after intraperitoneal administration; assay type: organism-based; details: mouse, in vivo, ip
How it was run: (§2)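 Mice, ip, in 0.5% methylcellulose suspension. Impairment was defined as failure to stay balanced for 1 min on a 1 in. knurled rod turning at 6 rpm, in each of three successive trials.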

Mus musculus [2] = assay: Effective dose against maximal electroshock seizure in mice after intraperitoneal administration; assay type: functional
How it was run: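 Mice, ip; compounds suspended in 0.5% (w/v) methylcellulose in water, 0.01 mL/g body weight. Butacaine-containing saline electrolyte was dropped on the eyes, then corneal electrodes delivered 60-cycle AC, 50 mA, 0.2 s. The endpoint was abolition of hindlimb tonic extension.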

[3] = Neurotoxic toxicity in mice was evaluated by rotarod test after intraperitoneal administration; assay type: organism-based; details: mouse, in vivo, ip; how it was run: as §2
Rattus norvegicus = assay: Effective dose against maximal electroshock seizure in rat after oral administration; assay type: functional
How it was run: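 Male Sprague Dawley rats dosed orally with a suspension in 0.5% (w/v) methylcellulose in water. After anaesthetic electrolyte eye drops, corneal 60-cycle AC was applied at 150 mA for 0.2 s. Protection meant abolition of hindlimb tonic extensor.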

[4] = Neurotoxic toxicity against Rat was evaluated by rotarod test afte oral administration; assay type: organism-based; details: in vivo
[5] = Protective index between TD50/MES ED50 when administered intraperitoneally to mice; assay type: ADME, organism-based; details: mouse, in vivo, ip; read-out: PI
[6] = Protective index between TD50/MES ED50 when administered orally to rat; assay type: ADME, organism-based; details: in vivo, po, read-out: PI
How it was run: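 Rats, oral. PI = TD50 (ataxia, gait and placing-response assessment) / MES ED50 (150 mA, 0.2 s corneal shock), with both taken at the time of peak effect.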

[7] = Protective index between TD50/MES ED50 when administered intraperitoneally to mouse; assay type: ADME, organism-based; details: in vivo, ip, read-out: PI
[8] = Neurotoxic toxicity against Rat was evaluated by rotarod test afte oral administration <250; assay type: organism-based; details: in vivo
Mus musculus [9] = assay: as §1; assay type: organism-based; details: in vivo, ip; how it was run: as §2
[10] = Neurotoxic toxicity was evaluated by rotarod test after intraperitoneal administration determined from horizontal screen test; assay type: organism-based; details: mouse, in vivo, ip
[11] = Mus musculus, ip, read-out: ED50

Q: With `CC(=O)NC(CI)C(=O)NCc1ccccc1` (centres undefined) as the compound, how does the TD50 [1] read?
A: Its TD50 is 300 mg/kg.

Q: Which ED50 (Mus musculus [2]) does the source give for `CC(=O)NC(CN1CCOCC1)C(=O)NCc1ccccc1` (centres undefined) here?
A: Its ED50 is <300 mg/kg and >100 mg/kg.

Q: What about the TD50 [1] of the same compound?
A: Its TD50 is over 300 mg/kg.

Q: With `COC[C@H](NC(C)=O)C(=O)NCc1ccccc1` as the compound, how does the TD50 [3] read?
A: The TD50 was over 300 mg/kg.

Q: And the ED50 (Rattus norvegicus)?
A: Its ED50 is over 30 mg/kg.

Q: And the ED50 (Mus musculus [2])?
A: The ED50 was >100 mg/kg and <300 mg/kg.

Q: And the TD50 [4]?
A: Its TD50 is over 30 mg/kg.

Q: Which selectivity ratio [5] does the source give for `CC(=O)N[C@@H](C)C(=O)NCc1ccccc1` here?
A: The selectivity ratio was 1.5.

Q: What does the source list for `CC(=O)NC(C)C(=O)NCc1ccccc1` (centres undefined)?
A: selectivity ratio [5]: 5.9; selectivity ratio [6]: > 21; ED50 (Rattus norvegicus): 48 mg/kg

Q: Which ED50 (Mus musculus [2]; [11]) does the source give for `CCNCC(NC(C)=O)C(=O)NCc1ccccc1` (centres undefined) here?
A: Its ED50 is over 100 mg/kg.

Q: What about the TD50 [1] of the same compound?
A: The TD50 was 100 mg/kg.

Q: With `CC(=O)NC(NO)C(=O)NCc1ccccc1` (centres undefined) as the compound, how does the ED50 (Mus musculus [2]; [11]) read?
A: The ED50 was 100 mg/kg.

Q: What does the source list for `CCOCC(NC(C)=O)C(=O)NCc1ccccc1` (centres undefined)?
A: selectivity ratio [7]: 4.6; selectivity ratio [6]: > 26; ED50 (Rattus norvegicus): 19 mg/kg; TD50 [1]: 78 mg/kg

Q: With `COC[C@@H](NC(C)=O)C(=O)NCc1cccc(F)c1` as the compound, how does the selectivity ratio [5] read?
A: Its selectivity ratio is 6.7.

Q: And the selectivity ratio [6]?
A: Its selectivity ratio is over 58.

Q: And the ED50 (Rattus norvegicus)?
A: The ED50 was 6.9 mg/kg.

Q: What about the ED50 (Mus musculus [2]; [11]) of the same compound?
A: The ED50 was 6.9 mg/kg.

Q: And the TD50 [4]?
A: Its TD50 is over 400 mg/kg.

Q: And the TD50 [1]?
A: The TD50 was 46 mg/kg.

Q: Which ED50 (Mus musculus [2]; [11]) does the source give for `CC(=O)NC(CN)C(=O)NCc1ccccc1` (centres undefined) here?
A: The ED50 was over 100 mg/kg.

Q: And the TD50 [1]?
A: Its TD50 is over 100 mg/kg.

Q: For `COC[C@@H](NC(C)=O)C(=O)NCc1ccc(F)cc1`, which selectivity ratio [5] is on record?
A: The selectivity ratio was 6.7.

Q: And the ED50 (Rattus norvegicus)?
A: Its ED50 is 2.6 mg/kg.

Q: What about the ED50 (Mus musculus [2]; [11]) of the same compound?
A: The ED50 was 4.2 mg/kg.

Q: And the TD50 [4]?
A: Its TD50 is under 250 mg/kg.

Q: And the TD50 [8]?
A: Its TD50 is over 125 mg/kg.

Q: Which selectivity ratio [7] does the source give for `CC(=O)N[C@H](CO)C(=O)NCc1ccccc1` here?
A: The selectivity ratio was over 9.4.

Q: And the TD50 [3]?
A: Its TD50 is over 500 mg/kg.

Q: What about the ED50 (Mus musculus [2]; [11]) of the same compound?
A: The ED50 was 53 mg/kg.

Q: For `CC(=O)N[C@H](C)C(=O)NCc1ccccc1`, which selectivity ratio [5] is on record?
A: Its selectivity ratio is 3.9.

Q: And the selectivity ratio [6]?
A: The selectivity ratio was over 36.

Q: What about the ED50 (Rattus norvegicus) of the same compound?
A: The ED50 was 28 mg/kg.

Q: What about the ED50 (Mus musculus [2]; [11]) of the same compound?
A: The ED50 was 55 mg/kg.

Q: Which TD50 (Mus musculus [9]) does the source give for `CSCC(NC(C)=O)C(=O)NCc1ccccc1` (centres undefined) here?
A: Its TD50 is < 300 mg/kg and > 100 mg/kg.

Q: Which TD50 [1] does the source give for `CC(=O)NC(CN(C)C)C(=O)NCc1ccccc1` (centres undefined) here?
A: The TD50 was over 300 mg/kg.

Q: With `CC(=O)NC(CCl)C(=O)NCc1ccccc1` (centres undefined) as the compound, how does the ED50 (Mus musculus [2]; [11]) read?
A: Its ED50 is 100 mg/kg.

Q: What about the TD50 (Mus musculus [9]) of the same compound?
A: Its TD50 is < 300 mg/kg and > 100 mg/kg.

Q: For `CNCC(NC(C)=O)C(=O)NCc1ccccc1` (centres undefined), which ED50 (Mus musculus [2]) is on record?
A: The ED50 was <300 mg/kg and >100 mg/kg.

Q: What about the TD50 (Mus musculus [9]) of the same compound?
A: The TD50 was < 300 mg/kg and > 100 mg/kg.

Q: What does the source list for `CCCC(CCC)C(=O)O` [VALPROIC ACID]?
A: ED50 (Rattus norvegicus): 400 mg/kg; ED50 (Mus musculus [2]; [11]): 290 mg/kg

Q: With `CC(=O)NC(CBr)C(=O)NCc1ccccc1` (centres undefined) as the compound, how does the TD50 (Mus musculus [9]) read?
A: The TD50 was > 100 mg/kg and < 300 mg/kg.

Q: What does the source list for `O=C1NC(=O)C(c2ccccc2)(c2ccccc2)N1` [PHENYTOIN]?
A: selectivity ratio [7]: 6.6; selectivity ratio [6]: > 22; ED50 (Rattus norvegicus): 23 mg/kg; ED50 (Mus musculus [2]; [11]): 6.5 mg/kg

Q: What does the source list for `CONC(NC(C)=O)C(=O)NCc1ccccc1` (centres undefined)?
A: selectivity ratio [5]: 7.4; ED50 (Mus musculus [2]; [11]): 6.2 mg/kg

Q: With `CC(=O)NC(CO)C(=O)NCc1ccccc1` (centres undefined) as the compound, how does the ED50 (Mus musculus [2]) read?
A: The ED50 was >100 mg/kg and <300 mg/kg.

Q: What about the TD50 [10] of the same compound?
A: Its TD50 is under 300 mg/kg.

Q: With `CON(C)C(NC(C)=O)C(=O)NCc1ccccc1` (centres undefined) as the compound, how does the selectivity ratio [5] read?
A: The selectivity ratio was 7.6.

Q: And the ED50 (Mus musculus [2]; [11])?
A: The ED50 was 6.7 mg/kg.

Q: What about the TD50 [10] of the same compound?
A: Its TD50 is 51 mg/kg.

Q: For `COC[C@@H](NC(C)=O)C(=O)NCc1ccccc1` [LACOSAMIDE], which TD50 [4] is on record?
A: Its TD50 is over 500 mg/kg.
